Reference: ChEMBL document CHEMBL4376840, “Application of Fluorine- and Nitrogen-Walk Approaches: Defining the Structural and Functional Diversity of 2-Phenylindole Class of Cannabinoid 1 Receptor Positive Allosteric Modulators” (J Med Chem, 2020)
Activity calls are given as the source filed them.

Columns and labels:
[1] = target: T1, Cannabinoid receptor 1 (Homo sapiens, UniProt P21554); test: Positive allosteric modulatory activity at human CB1R expressed in CHO-K1 cells assessed as increase in CP55940-induced inhibition of forskolin-induced cAMP accumulation after 90 mins in presence of 100 nM CP55940 by hit-hunter cAMP assay; assay type: functional, cell-based
How it was run: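 Uses the HitHunter CHO-K1 hCB1R cAMP set-up above. Data normalized to % forskolin, 4-parameter fit. n ≥ 6, triplicate.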

[2] = target: Cannabinoid receptor 1 (Rattus norvegicus) (UniProt P20272); test: Positive allosteric modulatory activity at N-terminal GFP-tagged rat CB1R receptor expressed in HEK293 cells assessed as increase in CP55940-induced inhibition of forskolin-induced cAMP accumulation by measuring Emax for cAMP accumulation at low concentration of CP55940 at 0.3 microM after 30 mins by TR-FRET assay relative to forskolin; assay type: functional, cell-based
[3] = target: T1, Cannabinoid receptor 1; test: Displacement of [3H]SR141716A from human CB1R receptor expressed in CHO cell membranes after 2 hrs by liquid scintillation spectrometry analysis
[4] = target: T1, Cannabinoid receptor 1; test: Agonist activity at human CB1 receptor expressed in CHO cell membranes assessed as increase in G-protein coupling by measuring [35S]GTPgammaS binding after 90 mins in presence of [35S]GTPgammaS by liquid scintillation analysis; assay type: functional
How it was run: (§1)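 [35S]GTPγS binding to G protein in membranes from CHO cells stably expressing human CB1R, with test compound given alone. Data fit to a variable-slope 4-parameter nonlinear regression. n = 4–6 independent experiments in duplicate.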

[5] = test system: Mus musculus; test: Antinociceptive activity in ip dosed C57BL/6 mouse after 20 mins post treatment by warm water tail-flick assay; assay type: functional, organism-based
[6] = test system: Mus musculus; test: Antiallodynic activity against CFA-induced mechanical allodynia CD1 mouse model assessed as effect on ipsilateral paw withdrawal threshold at 0.3 mg/kg, ip measured every 3 hrs for 2 days post treatment by Von Frey test; assay type: functional, organism-based
How it was run: (§2)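 Mice received CFA injection into one paw. Mechanical paw withdrawal thresholds were measured in the injected (ipsilateral) and contralateral paws after i.p. compound at 0.1, 0.3, 1, 3, 10 or 30 mg/kg, compared with vehicle-treated groups at the same times.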

[7] = target: T1, Cannabinoid receptor 1; test: Positive allosteric modulatory activity at human CB1R expressed in CHO-K1 cells assessed as increase in CP55940-induced beta-arrestin2 recruitment after 90 mins in presence of CP55940 at EC20 concentration by pathhunter beta-arrestin assay; assay type: cell-based
How it was run: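 Read-out was chemiluminescent β-arrestin2 recruitment, fit with a 4-parameter regression. n = 1–3 independent experiments in duplicate.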

[8] = test system: Mus musculus; test: Effect on contralateral paw withdrawl threshold in CFA-induced mechanical allodynia CD1 mouse model at 0.1 to 30 mg/kg, ip measured every 3 hrs for 2 days post treatment by Von Frey test; assay type: ADME, organism-based; details: in vivo, 48 h; how it was run: as §2
[9] = test system: Mus musculus; test: Antiallodynic activity against CFA-induced mechanical allodynia CB1 receptor knockout CD1 mouse assessed as effect on ipsilateral paw withdrawal threshold at 30 mg/kg, ip measured for 0.5 to 4 hrs by Von Frey test; assay type: functional, organism-based
How it was run: (§3)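 Time course in the CFA model at 30 mg/kg i.p. Ipsilateral and contralateral mechanical paw withdrawal thresholds were followed from 30 min to 4 h post-injection in wild-type and CB1 knockout mice. Compared with vehicle by ANOVA and Bonferroni post hoc tests.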

[10] = test system: Mus musculus; test: Antiallodynic activity against CFA-induced mechanical allodynia CD1 mouse model assessed as increase in ipsilateral paw withdrawal threshold at 3 to 30 mg/kg, ip measured every 3 hrs for 2 days post treatment by Von Frey test; assay type: functional, organism-based; how it was run: as §2
[11] = target: T1, Cannabinoid receptor 1; test: Allosteric agonist activity at human CB1R expressed in CHO-K1 cells assessed as increase in beta arrestin2 recruitment after 90 mins by pathhunter beta-arrestin assay relative to CP55940; assay type: cell-based
How it was run: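 PathHunter CHO-K1 hCB1R cells (20,000/well) were held overnight in Opti-MEM with 1% FBS. Compound alone (0.10 nM – 10 μM) was given at 37°C for 90 min, then detection solution for 60 min at room temperature and chemiluminescence was read.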

[12] = target: T1, Cannabinoid receptor 1; test: Agonist activity at human CB1 receptor expressed in CHO cell membranes assessed as increase in G-protein coupling by measuring [35S]GTPgammaS binding after 90 mins in presence of [35S]GTPgammaS by liquid scintillation analysis relative to control; assay type: functional; how it was run: as §1
[13] = test system: Mus musculus; test: Antiallodynic activity against CFA-induced mechanical allodynia CD1 mouse model assessed as increase in ipsilateral paw withdrawal threshold at 30 mg/kg, ip after 30 mins post treatment by Von Frey test; assay type: functional, organism-based; how it was run: as §3
[14] = rat, microsomes, 1 µM
[15] = test system: Mus musculus; test: Effect on contralateral paw withdrawl threshold in CFA-induced mechanical allodynia CB1 receptor knockout CD1 mouse model at 0.1 to 30 mg/kg, ip measured for 0.5 to 4 hrs by Von Frey test; assay type: ADME, organism-based; details: in vivo
[16] = Toxicity in C57BL/6 mouse assessed as effect on hypothermia at 0.1 to 10 mg/kg, ip after 15 mins by thermometric method; assay type: organism-based; details: in vivo
How it was run: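 Male C57BL/6 mice were given 0.1 – 10 mg/kg compound or vehicle (1:1:18 ethanol:cremaphor:saline). Body temperature was measured at 15 min and expressed relative to vehicle (100%). n = 5–6.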

[17] = human, microsomes, 1 µM
[18] = target: Cannabinoid receptor 1 (Rattus norvegicus) (UniProt P20272); test: Positive allosteric modulatory activity at N-terminal GFP-tagged rat CB1R receptor expressed in HEK293 cells assessed as leftward shift in CP55940 dependent concentration response curve for inhibition of forskolin-induced cAMP accumulation after 30 mins by TR-FRET assay; assay type: functional, cell-based
[19] = target: T1, Cannabinoid receptor 1; test: Positive allosteric modulatory activity at human CB1R expressed in CHO-K1 cells assessed as increase in CP55940-induced inhibition of forskolin-stimulated cAMP production after 30 mins in presence of CP55940 at EC20 concentration by hit-hunter cAMP assay relative to control; assay type: functional, cell-based
How it was run: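 Read-out was chemiluminescent cAMP detection, fit with a variable-slope 4-parameter regression. n = 1–3 independent experiments in duplicate.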

[20] = test system: Mus musculus; test: Antiallodynic activity against CFA-induced mechanical allodynia CD1 mouse model assessed as effect on ipsilateral paw withdrawal threshold at 30 mg/kg, ip after 4 hrs post treatment by Von Frey test; assay type: functional, organism-based; how it was run: as §3

T1 sequence (P21554 whole entry): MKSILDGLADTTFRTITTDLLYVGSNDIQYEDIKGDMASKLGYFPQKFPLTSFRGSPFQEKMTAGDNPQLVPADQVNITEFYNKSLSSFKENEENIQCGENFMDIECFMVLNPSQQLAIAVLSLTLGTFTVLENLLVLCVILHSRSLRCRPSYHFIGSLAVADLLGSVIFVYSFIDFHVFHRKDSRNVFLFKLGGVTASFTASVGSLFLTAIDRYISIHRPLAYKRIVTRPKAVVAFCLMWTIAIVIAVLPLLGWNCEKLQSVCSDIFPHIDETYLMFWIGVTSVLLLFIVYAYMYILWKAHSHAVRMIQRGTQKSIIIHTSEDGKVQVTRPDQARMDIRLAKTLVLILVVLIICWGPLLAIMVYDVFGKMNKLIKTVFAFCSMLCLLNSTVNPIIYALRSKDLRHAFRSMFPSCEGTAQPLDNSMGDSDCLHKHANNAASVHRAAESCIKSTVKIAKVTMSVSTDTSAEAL
Cannabinoid receptor 1 (Rattus norvegicus), sequence (P20272 whole entry): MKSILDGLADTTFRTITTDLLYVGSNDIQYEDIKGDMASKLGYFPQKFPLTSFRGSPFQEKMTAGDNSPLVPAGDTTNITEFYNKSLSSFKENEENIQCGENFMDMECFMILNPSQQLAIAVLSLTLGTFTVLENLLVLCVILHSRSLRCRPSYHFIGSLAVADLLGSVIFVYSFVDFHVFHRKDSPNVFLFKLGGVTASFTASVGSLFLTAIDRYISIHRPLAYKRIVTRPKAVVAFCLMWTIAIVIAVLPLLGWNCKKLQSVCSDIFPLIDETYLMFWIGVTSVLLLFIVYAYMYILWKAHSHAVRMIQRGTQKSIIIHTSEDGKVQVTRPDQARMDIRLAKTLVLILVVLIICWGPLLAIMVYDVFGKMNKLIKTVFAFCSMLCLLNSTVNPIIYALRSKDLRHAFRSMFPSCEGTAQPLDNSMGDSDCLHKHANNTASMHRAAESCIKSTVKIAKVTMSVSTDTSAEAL

SMILES | EC50 [1] [nM] | Emax [2] [%] | Ki [3] [nM] | EC50 [4] [nM] | Activity [5] | Activity [6] | EC50 [7] [nM] | Activity [8] | Activity [9] | Activity [10] | Emax [11] [%] | Emax [12] [%] | Activity [13] | CLH [14] [µL/min] | Activity [15] | Activity [16] | CLH [17] [µL/min] | Activity [18] | Emax [19] [%] | Activity [20]
O=[N+]([O-])CC(c1ccccc1F)c1c(-c2cccc(F)c2)[nH]c2cc(F)ccc12 (centres undefined) | 2.2 | 32 | 4.8 | 47 | Dose-dependent effect | inactive | 750 | Non-Toxic | inactive | Active | 34 | 81 | Active | 248 | Non-Toxic | Non-Toxic | 44.9 | Dose-dependent effect | 93 | inactive
O=[N+]([O-])CC(c1ccccc1F)c1c(-c2cccc(F)c2)[nH]c2c(F)cccc12 (centres undefined) | 1.7 | 33 | 5.2 | 33 | Dose-dependent effect | inactive | 510 | Non-Toxic | inactive | Active | 25 | 84 | Active |  | Non-Toxic | Non-Toxic | 44.4 | Dose-dependent effect | 93 | inactive
